Measured values published in ChEMBL document CHEMBL1127538, “Anti-HIV michellamines from Ancistrocladus korupensis” (J Med Chem, 1994).

Experiments:
Assay type in all cases: functional, cell-based
MT2 [1] = assay: Cytotoxicity was measured against MT-2/HIV-1(RF).; conditions: Homo sapiens
Method in brief: (§1)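 Cytotoxicity was measured in cells-plus-drug control wells run alongside the antiviral assay. Serial half-log dilutions of acetate salts were tested in triplicate. After 6 days at 37 °C, viability was read spectrophotometrically by XTT reduction to soluble formazan. IC50 is the concentration giving a 50% decrease in viable cell number.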

MT2 [2] = assay: Anti -HIV activity was measured against MT-2/HIV-2(NIH-DZ); conditions: Homo sapiens
Method in brief: (§2)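 MT-2 cells (RPMI 1640 without phenol red, 5% FBS, 2 mM L-glutamine, 50 µg/mL gentamicin; 37 °C, 5% CO2) seeded at 5 × 10^5 cells/well and infected at an MOI pretitered for complete cell killing by day 6 (MOI 0.01-0.05). Serial half-log aqueous dilutions of acetate salt added in triplicate. After 6 days at 37 °C, viability read by XTT formazan. EC50 = 50% inhibition of virus-induced killing.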

CCRF-CEM [3] = assay: Cytotoxicity was measured against 174*CEM/HIV-1(IIIB); conditions: Homo sapiens; method in brief: as §1
CEM-SS [4] = assay: Anti-HIV activity was measured against HIV-1 Lymphotropic PM16 clinical isolates in CEM-SS cells; conditions: Homo sapiens
Method in brief: (§3)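 Cell lines in RPMI 1640 without phenol red, with 5% fetal bovine serum, 2 mM L-glutamine and 50 µg/mL gentamicin, at 37 °C and 5% CO2. Seeded at 5 × 10^5 cells/well and infected with pretitered virus at MOI 0.01-0.05, chosen for complete cell killing by day 6. Half-log aqueous dilutions of acetate salts tested in triplicate. XTT formazan read after 6 days; EC50 is 50% inhibition of virus-induced killing.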

MT2 [5] = assay: Anti -HIV activity was measured against MT-2/HIV-1(RF); conditions: Homo sapiens; method in brief: as §2
C8166 [6] = assay: Cytotoxicity was measured against C8166/HIV-1(RF); conditions: Homo sapiens; method in brief: as §1
CEM-SS [7] = assay: Anticytopathic activity was measured against HIV-2(CBL-20 strain) in CEM-SS human lymphoblastoid target cells; method in brief: as §3
CEM-SS [8] = assay: Anti-HIV activity was measured against HIV-1 Promonocytropic SKI clinical isolates in CEM-SS cells; conditions: Homo sapiens; method in brief: as §3
CEM-SS [9] = assay: Anti-HIV activity was measured against HIV-2 NIH-DZ strain laboratory strains in CEM-SS cells; conditions: Homo sapiens; method in brief: as §3
CEM-SS [10] = assay: Anti-HIV activity was measured against HIV-1 Lymphotropic MCK clinical isolates in CEM-SS cells; conditions: Homo sapiens; method in brief: as §3
MT2 [11] = assay: Anti-HIV activity was measured against drug resistant HIV-1 G9106 in MT-2 cells; conditions: Homo sapiens; method in brief: as §2
C8166 [12] = assay: Anti -HIV activity was measured against C8166/HIV-1(RF); conditions: Homo sapiens; method in brief: as §3
CEM-SS [13] = assay: Anti-HIV activity was measured against HIV-2 CBL-20 laboratory strains in CEM-SS cells; conditions: Homo sapiens; method in brief: as §3
CEM-SS [14] = assay: Anti-HIV activity was measured against HIV-1,RF laboratory strains in CEM-SS cells; conditions: Homo sapiens; method in brief: as §3
CEM-SS [15] = assay: Anti -HIV activity was measured against CEM-SS/HIV-1 (NIH-DZ); conditions: Homo sapiens; method in brief: as §3
CEM-SS [16] = assay: Anti-HIV activity was measured against HIV-1 Promonocytropic 214 clinical isolates in CEM-SS cells; conditions: Homo sapiens; method in brief: as §3
CEM-SS [17] = assay: Anti-HIV activity was measured against HIV-1 Promonocytropic TPI clinical isolates in CEM-SS cells; conditions: Homo sapiens; method in brief: as §3
CEM-SS [18] = assay: Anti-HIV activity was measured against HIV-2 ROD strain laboratory strains in CEM-SS cells; conditions: Homo sapiens; method in brief: as §3
PMC [19] = assay: Cytotoxicity was measured against PMCs/HIV-1(Ba-L); conditions: Homo sapiens
CEM-SS [20] = assay: Anti-HIV activity was measured against HIV-1 Promonocytropic MN clinical isolates in CEM-SS cells; conditions: Homo sapiens; method in brief: as §3
AA5 [21] = assay: Anti -HIV activity was measured against AA5/HIV-1(IIIB); conditions: Homo sapiens; method in brief: as §3
LDV-7 cell line [22] = assay: Anti -HIV activity was measured against LDV-7/HIV-1(RF); conditions: Homo sapiens; method in brief: as §3
CEM-SS [23] = assay: Anti-HIV activity was measured against HIV-2 MS laboratory strains in CEM-SS cells; conditions: Homo sapiens; method in brief: as §3
CEM-SS [24] = assay: Anti-HIV activity was measured against HIV-1 Lymphotropic 205 clinical isolates in CEM-SS cells; conditions: Homo sapiens; method in brief: as §3
CEM-SS [25] = assay: Anti-HIV activity was measured against HIV-1,IIIB laboratory strains in CEM-SS cells; conditions: Homo sapiens; method in brief: as §3
PBL [26] = assay: Anti -HIV activity was measured against PBLs/HIV-1 (WEJO); conditions: Homo sapiens
Method in brief: (§4)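 Lymphocytes and macrophages were isolated fresh from donor whole blood by Ficoll-Hypaque centrifugation. They were infected at an MOI giving maximal virus production by day 6 and treated with half-log dilutions of acetate salts in triplicate. After 6 days at 37 °C, RT activity or p24 core protein was quantified in cell-free supernatants. EC50 is 50% inhibition of virus production.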

PBL [27] = assay: Cytotoxicity was measured against PBLs/HIV-1 (WEJO); conditions: Homo sapiens
CEM-SS [28] = assay: Anti -HIV activity was measured against CEM-SS/HIV-1 (RF); conditions: Homo sapiens; method in brief: as §3
CEM-SS [29] = assay: Cytotoxicity was measured against CEM-SS/HIV-1 (NIH-DZ); conditions: Homo sapiens; method in brief: as §1
LDV-7 cell line [30] = assay: Cytotoxicity was measured against LDV-7/HIV-1(RF); conditions: Homo sapiens; method in brief: as §1
PMC [31] = assay: Anti -HIV activity was measured against PMCs/HIV-1(Ba-L); conditions: Homo sapiens; method in brief: as §4
CEM-SS [32] = assay: Anti-HIV activity was measured against HIV-1,LAV laboratory strains in CEM-SS cells; conditions: Homo sapiens; method in brief: as §3
MT2 [33] = assay: Cytotoxicity was measured against MT-2/HIV-2(NIH-DZ); conditions: Homo sapiens; method in brief: as §1
C-344 cell line [34] = assay: Anti -HIV activity was measured against C-344/HIV-1(RF); conditions: Homo sapiens; method in brief: as §3
CCRF-CEM [35] = assay: Anti -HIV activity was measured against 174*CEM/HIV-1(IIIB); conditions: Homo sapiens; method in brief: as §3
C-344 cell line [36] = assay: Cytotoxicity was measured against C-344/HIV-1(RF); conditions: Homo sapiens; method in brief: as §1
MT2 [37] = assay: Anti-HIV activity was measured against drug resistant HIV-1 A17 in MT-2 cells; conditions: Homo sapiens; method in brief: as §2
AA5 [38] = assay: Cytotoxicity was measured against AA5/HIV-1(IIIB); conditions: Homo sapiens; method in brief: as §1
CEM-SS [39] = assay: Anti-HIV activity was measured against HIV-1 Lymphotropic G clinical isolates in CEM-SS cells; conditions: Homo sapiens; method in brief: as §3
CEM-SS [40] = assay: Cytotoxicity was measured against CEM-SS/HIV-1 (RF); conditions: Homo sapiens; method in brief: as §1
CEM-SS [41] = assay: Anticytopathic activity was measured against HIV-1(RF strain) in CEM-SS human lymphoblastoid target cells; method in brief: as §3

COc1cc(C)cc2c(-c3c(O)cc(O)c4c3C[C@@H](C)N[C@@H]4C)cc(-c3cc(-c4c(O)cc(O)c5c4C[C@@H](C)N[C@@H]5C)c4cc(C)cc(OC)c4c3O)c(O)c12 (stereo in doubt; form 3) [MICHELLAMINE A]
IC50 (MT2 [1]): 200 µM | EC50 (MT2 [2]): 6 µM | IC50 (CCRF-CEM [3]): > 125 µM | EC50 (CEM-SS [4]): 12 µM | EC50 (MT2 [5]): 40 µM | IC50 (C8166 [6]): > 240 µM | EC50 (CEM-SS [7]): 2 µM | EC50 (CEM-SS [8]): 12 µM | EC50 (CEM-SS [9]): 5 µM | EC50 (CEM-SS [10]): 3 µM | EC50 (MT2 [11]): 5 µM | EC50 (C8166 [12]): 88 µM | EC50 (CEM-SS [13]): 2 µM | EC50 (CEM-SS [14]): 12 µM | EC50 (CEM-SS [15]): 1 µM | EC50 (CEM-SS [16]): 10 µM | EC50 (CEM-SS [17]): 6 µM | EC50 (CEM-SS [18]): 18 µM | IC50 (PMC [19]): > 240 µM | EC50 (CEM-SS [20]): 13 µM | EC50 (AA5 [21]): 33 µM | EC50 (LDV-7 cell line [22]): 13 µM | EC50 (CEM-SS [23]): 7 µM | EC50 (CEM-SS [24]): 11 µM | EC50 (CEM-SS [25]): 1 µM | EC50 (PBL [26]): 5 µM | IC50 (PBL [27]): > 240 µM | EC50 (CEM-SS [28]): 13 µM | IC50 (CEM-SS [29]): 42 µM | IC50 (LDV-7 cell line [30]): 100 µM | EC50 (PMC [31]): 10 µM | EC50 (CEM-SS [32]): 4 µM | IC50 (MT2 [33]): 100 µM | EC50 (C-344 cell line [34]): 39 µM | EC50 (CCRF-CEM [35]): 23 µM | IC50 (C-344 cell line [36]): 160 µM | EC50 (MT2 [37]): 9 µM | IC50 (AA5 [38]): > 125 µM | EC50 (CEM-SS [39]): 3 µM | IC50 (CEM-SS [40]): 120 µM

COc1cc(C)cc2c(-c3c(O)cc(O)c4c3C[C@@H](C)N[C@@H]4C)cc(-c3cc(-c4c(O)cc(O)c5c4C[C@@H](C)N[C@@H]5C)c4cc(C)cc(OC)c4c3O)c(O)c12 (stereo in doubt; form 2) [MICHELLAMINE A]
EC50 (CEM-SS [41]; cem-ss): 13 µM

COc1cc(C)cc2c(-c3c(O)cc(O)c4c3C[C@@H](C)N[C@@H]4C)cc(-c3cc(-c4c(O)cc(O)c5c4C[C@@H](C)N[C@@H]5C)c4cc(C)cc(OC)c4c3O)c(O)c12 (stereo in doubt; form 1) [MICHELLAMINE A]
EC50 (CEM-SS [41]; Homo sapiens, CEM-SS): 10 µM | EC50 (CEM-SS [7]): 10 µM
